Assay [1] relates to Pseudomonas aeruginosa. Put plainly: Potentiation of rifampicin-induced antibacterial activity against multidrug/extremely drug-resistant/colistin-susceptible Pseudomonas aeruginosa isolate P264-104354 assessed as fold reduction in rifampicin MIC at 4 ug/ml after 18 hrs by checkerboard assay relative to control. In kind it is functional. The procedure, abridged: (§1)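 Checkerboard broth microdilution in MHB: antibiotic serially diluted along one axis, adjuvant along the other (10 × 7 matrix). Inoculum from 0.5 McFarland saline suspension diluted 1:50 in MHB; 18 h at 37 °C. MIC taken as lowest concentration with no growth. FIC per agent = combination MIC/MIC alone; FIC index = sum (≤0.5 synergy).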

For assay [2], the system named is Pseudomonas aeruginosa. Description: Potentiation of rifampicin-induced antibacterial activity against Pseudomonas aeruginosa PAO200 harboring MexAB-oprM deletion mutant after 18 hrs by checkerboard assay. It counts as functional. Summed up: (§2)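 Checkerboard in Mueller-Hinton broth: antibiotic serially diluted along one axis and adjuvant along the other (10 × 7 matrix). Inoculum from a 0.5 McFarland saline suspension diluted 1:50 in MHB; 18 h at 37 °C, then plate read. MIC is the lowest concentration with no growth. FIC of each agent is its concentration in a no-growth well divided by its MIC alone; FIC index is the sum of both. FIC index ≤0.5 counts as synergy.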

In assay [3] the test system is Pseudomonas aeruginosa. Description: Potentiation of rifampicin-induced antibacterial activity against multidrug/extremely drug-resistant/colistin-susceptible Pseudomonas aeruginosa isolate P262-101856 infected in Galleria mellonella assessed as host survival at 75 mg/kg after 24 hrs relative to control. It counts as functional. The note with it: isolate P262-101856, 24 h. The procedure, abridged:
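Galleria mellonella larvae (about 250 mg, used within 7 days; 15 per group) were injected with 10 µL of XDR P. aeruginosa P262 at 1.0×10^3 CFU/mL. At 2 h they received a single 10 µL injection: monotherapy at 75 mg/kg, or combinations at 12.5+12.5 to 75+75 mg/kg. PBS vehicle served as control. Survival was scored over 24 h at 37 °C.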

Another assay concerns Escherichia coli. Description: Antibacterial activity against gentamicin-resistant Escherichia coli isolate CAN-ICU 61714 after 18 hrs by microtiter dilution assay. In kind it is functional. The settings on record: isolate CAN-ICU 61714, 18 h. Summed up:
(§3)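 Broth microdilution following CLSI guidelines. An overnight culture was adjusted to 0.5 McFarland in saline, then diluted 1:50 in Mueller-Hinton broth. This inoculum was added in equal volume to 2-fold serial dilutions of agent in MHB and incubated 18 h at 37 °C. MIC was the lowest concentration with no visible growth.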

The subject of assay [4] is Acinetobacter baumannii. Put plainly: Synergistic antibacterial activity against multidrug-resistant Acinetobacter baumannii 110193 after 18 hrs in presence of minocycline by checkerboard assay. The settings on record: Acinetobacter baumannii, 110193, 18 h. It counts as functional. The procedure, abridged:
(§4)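 Checkerboard in MHB with a 10 × 7 matrix: antibiotic serially diluted along one axis, adjuvant along the other. Inoculum was a 1:50 dilution of a 0.5 McFarland suspension, incubated 18 h at 37 °C and read on a plate reader. Each FIC is the concentration in a no-growth well divided by the MIC alone; FIC index is their sum, with ≤0.5 taken as synergy.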

Assay [5] concerns Pseudomonas aeruginosa. Put plainly: Synergistic antibacterial activity against Pseudomonas aeruginosa PAO1 after 18 hrs in presence of meropenem by checkerboard assay. It counts as functional. The settings on record: PAO1, 18 h. The procedure, abridged:
(§5)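 Checkerboard in MHB: antibiotic diluted along one axis and adjuvant along the other (10 × 7 matrix). Inoculum was a 1:50 dilution in MHB of a 0.5 McFarland saline suspension; incubated 18 h at 37 °C. Each FIC = concentration in the no-growth well divided by the MIC alone; FIC index = sum of both FICs. ≤0.5 synergy, 0.5–4 no interaction, ≥4 antagonism.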

Assay [6] deals with Acinetobacter baumannii. Put plainly: Synergistic antibacterial activity against multidrug-resistant Acinetobacter baumannii AB027 after 18 hrs in presence of minocycline by checkerboard assay. In kind it is functional. The note with it: AB027, 18 h. The procedure, abridged:
as §4

Assay [7] relates to Pseudomonas aeruginosa. Put plainly: Bactericidal activity against Pseudomonas aeruginosa PAO1 at 2 times antibacterial MIC after 30 mins. It counts as functional. Summed up: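 Time-kill with P. aeruginosa PAO1. A 0.5 McFarland suspension was diluted 1:50 in LB broth and exposed to agent in PBS (pH 7.2) at 1/2×, 1×, 2× or 4× MIC at 37 °C for 6 h. Samples at 0, 10, 30, 60, 90, 120, 240 and 360 min were serially diluted in PBS, plated on LB agar, and colonies counted after 20 h at 37 °C.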

A short description of assay [8]: Ratio of cytotoxic concentration against human DU145 cells to synergistic concentration for Pseudomonas aeruginosa PAO1 in presence of minocycline.
For assay [9], the system named is Pseudomonas aeruginosa. Description: Synergistic antibacterial activity against Pseudomonas aeruginosa PAO1 after 18 hrs in presence of novobiocin by checkerboard assay. In kind it is functional. The note with it: PAO1, 18 h. Summed up:
as §5

Assay [10] concerns Acinetobacter baumannii. Put plainly: Synergistic antibacterial activity against multidrug-resistant Acinetobacter baumannii AB031 after 18 hrs in presence of minocycline by checkerboard assay. In kind it is functional. The settings on record: AB031, 18 h. The procedure, abridged:
as §4

For assay [11], the system named is Pseudomonas aeruginosa. Put plainly: Potentiation of rifampicin-induced antibacterial activity against multidrug/extremely drug-resistant/colistin-susceptible Pseudomonas aeruginosa isolate 100036 at 4 ug/ml after 18 hrs by checkerboard assay. It counts as functional. Summed up:
as §2

Assay [12] has as its system Pseudomonas aeruginosa. Description: Potentiation of minocycline-induced antibacterial activity against Pseudomonas aeruginosa PAO200 harboring MexAB-oprM deletion mutant after 18 hrs by checkerboard assay. It counts as functional. Summed up: as §2
In assay [13] the test system is Acinetobacter baumannii. Description: Antibacterial activity against multidrug-resistant Acinetobacter baumannii AB030 after 18 hrs by microtiter dilution assay. It counts as functional. The settings on record: AB030, 18 h. Summed up: as §3
The test system of assay [14] is Pseudomonas aeruginosa. Put plainly: Potentiation of trimethoprim-induced antibacterial activity against Pseudomonas aeruginosa PAO1 at 4 ug/ml after 18 hrs by checkerboard assay. It counts as functional. The procedure, abridged: as §1
Assay [15] deals with Acinetobacter baumannii. Description: Potentiation of minocycline-induced antibacterial activity against multidrug-resistant Acinetobacter baumannii AB027 at 4 ug/ml after 18 hrs by checkerboard assay. It counts as functional. The procedure, abridged: as §2
The test system of assay [16] is Acinetobacter baumannii. Put plainly: Synergistic antibacterial activity against multidrug-resistant Acinetobacter baumannii AB030 after 18 hrs in presence of minocycline by checkerboard assay. It counts as functional. The note with it: AB030, 18 h. The procedure, abridged: as §4
Assay [17] has as its system Pseudomonas aeruginosa. Put plainly: Bactericidal activity against Pseudomonas aeruginosa PAO1 at 0.125 times antibacterial MIC after 6 hrs. In kind it is functional.
Assay [18] relates to Acinetobacter baumannii. Put plainly: Antibacterial activity against Acinetobacter baumannii isolate CAN-ICU 63169 after 18 hrs by microtiter dilution assay. In kind it is functional. The note with it: isolate CAN-ICU 63169, 18 h. Summed up: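 Broth microdilution per CLSI. Overnight culture adjusted to 0.5 McFarland in saline, diluted 1:50 in Mueller-Hinton broth, and added to an equal volume of 2-fold serial compound dilutions in MHB. Incubated 18 h at 37 °C. MIC taken as the lowest concentration with no visible growth.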

Assay [19] deals with Pseudomonas aeruginosa. Description: Potentiation of minocycline-induced antibacterial activity against multidrug/extremely drug-resistant/colistin-resistant Pseudomonas aeruginosa isolate 101243 assessed as fold reduction in minocycline MIC at 4 ug/ml after 18 hrs by checkerboard assay relative to control. It counts as functional. The procedure, abridged:
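Checkerboard in Mueller-Hinton broth, 10 × 7 matrix, with the adjuvant held at 4 µg/mL. Inoculum from a 0.5 McFarland suspension diluted 1:50; 18 h at 37 °C. Antibiotic MIC (lowest concentration with no growth) with adjuvant is compared with the antibiotic MIC alone, giving a fold reduction.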

Activity calls are given as the source filed them. The calls are words filed in the database; no cut-off is given here.

Broadly, the MIC is the lowest concentration found to suppress growth. Turning to `Cl.Cl.Cl.Cl.Cl.Cl.Cl.NCCCC[C@H](N)C(=O)N(CCCCCCCCCCCCO[C@@H]1[C@@H](O[C@H]2O[C@H](CO)[C@@H](O)[C@H](N)[C@H]2O)[C@H](N)C[C@H](N)[C@H]1O[C@H]1O[C@H](CN)[C@@H](O)C[C@H]1N)Cc1c2ccccc2c(Cl)c2ccccc12`, the “fold change (FC)” value was 64 with Pseudomonas aeruginosa [1] and 4 in the assay on Pseudomonas aeruginosa [19]. The “fractional inhibitory concentration index (FICI)” value is given as 0.129 with Pseudomonas aeruginosa [2]; 0.079 in the assay on Pseudomonas aeruginosa [11]; 0.531 with Pseudomonas aeruginosa [12]; 0.126 in the assay on Pseudomonas aeruginosa [14]; 0.258 with Acinetobacter baumannii [15]. Also, the survival at 75 mg/kg in the assay on Pseudomonas aeruginosa [3] was found to be 77%. Moreover, the MIC with Escherichia coli amounted to 32 µg/mL; in the assay on Acinetobacter baumannii [4] it was 2 µg/mL; with Pseudomonas aeruginosa [5], 1 µg/mL; in the assay with Acinetobacter baumannii [6], 1 µg/mL; in the assay on Pseudomonas aeruginosa [9] it was 2 µg/mL; with Acinetobacter baumannii [10], 2 µg/mL. In addition, the MIC in the assay with Acinetobacter baumannii [13] stood at 64 µg/mL; with Acinetobacter baumannii [16], 16 µg/mL; in the assay with Acinetobacter baumannii [18], 128 µg/mL. For the same molecule, the outcome with Pseudomonas aeruginosa [7] was Active. Further, in assay [8], the Ratio was found to be 6. The result with Pseudomonas aeruginosa [17] was inactive.

For the origin of these results see ChEMBL document CHEMBL4014308, “Amphiphilic Tobramycin-Lysine Conjugates Sensitize Multidrug Resistant Gram-Negative Bacteria to Rifampicin and Minocycline” (J Med Chem, 2017).
